Experimental findings from ChEMBL document CHEMBL4665631, “Synthesis and biological evaluation of paclitaxel and vorinostat co-prodrugs for overcoming drug resistance in cancer therapy in vitro” (Bioorg Med Chem, 2019) are described below.

Calls of active or inactive are those of the source. The calls are words filed in the database; no cut-off is given here.

For series [1], the target named is T1, Histone deacetylase (Homo sapiens) (UniProt Q13547+O15379+Q9UBN7+Q92769+Q9UQL6+Q8WUI4+Q9BY41+Q96DB2+P56524+Q9UKV0+Q969S8). The experiment in a line: Inhibition of HDAC in human MCF7 cells assessed as increase in tubulin acetylation measured after 10 to 24 hrs by Western blot analysis. In kind it is cell-based. As to conditions: time hrs 10-24. The essentials: (§1)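 Cells in logarithmic phase seeded in 6-well plates and cultured overnight. Compound exposure at 37 °C for 10 h and 24 h, with untreated cells as control. Cells lysed in RIPA buffer and lysates boiled. Proteins separated by SDS-PAGE and semidry-transferred to nitrocellulose. Membranes probed with primary antibody overnight at 4 °C, then HRP-conjugated secondary antibody for 1 h at room temperature. Detection by chemiluminescence imaging.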
A general note: Immunoblotting shows a protein as a band on a membrane.

Series [2] has as its target T1, Histone deacetylase (Homo sapiens). The experiment in a line: Inhibition of HDAC in human MCF7/ADR cells assessed as increase in tubulin acetylation measured after 10 to 24 hrs by Western blot analysis. The format is cell-based. To be noted: NCI/ADR-RES, time hrs 10-24. The essentials:
as §1

The target is the same in series [3]. The experiment in a line: Inhibition of HDAC in human HCT-116 cells assessed as increase in tubulin acetylation measured after 10 to 24 hrs by Western blot analysis. In kind it is cell-based. To be noted: time hrs 10-24. The essentials:
as §1

Another series relates to MCF7. The experiment in a line: Cytotoxicity against human MCF7 cells after 72 hrs by SRB assay. To be noted: MCF7, 72 h. The format is functional, cell-based. (In general: In SRB staining, fixed cells bind dye roughly in proportion to their protein.)
For another series, the system named is NCI/ADR-RES. The experiment in a line: Cytotoxicity against human MCF7/ADR cells after 72 hrs by SRB assay. The format is functional, cell-based.
Series [4] can be described thus: Retention time of the compound by HPLC method. The format is physicochemical. The essentials:
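Reversed-phase HPLC with a gradient of acetonitrile and water, both containing 0.1% formic acid, at 1 mL/min. Gradient ran 5% to 95% acetonitrile over 0–15 min, then held at 95% from 15 to 25 min. Injection volume 50 µL.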

The nature of series [5]: Drug degradation in PBS assessed as SAHA release at pH 7.4 after 48 hrs by HPLC analysis. As to conditions: buffer, pH 7.4, 48 h.
A short description of series [6]: Half life in mouse plasma by HPLC analysis. In kind it is ADME, cell-free. In outline:
(§2)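 Co-prodrug diluted into human or mouse plasma and incubated at 37 °C. Sampled at 0.5, 1, 2, 3, 4, 5 and 6 h. Each aliquot quenched with an equal volume of cold acetonitrile and centrifuged. Supernatant analysed by RP-HPLC, with compounds quantified against an external-standard concentration–area curve.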

For another series, the system named is HCT-116. The experiment in a line: Cytotoxicity against human HCT-116 cells after 72 hrs by SRB assay. In kind it is functional, cell-based. To be noted: HCT-116, 72 h.
Series [7] in a line: Half life of compound in PBS buffer at pH 7.4 by HPLC analysis. In kind it is physicochemical. In outline: (§3)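 Co-prodrug stock diluted in 10 mM PBS at pH 7.4 or 6.0 and held at 37 °C. Sampled at 0.5, 1, 2, 3, 4, 6, 12 and 24 h. Intact co-prodrug, released PTX and released SAHA resolved by RP-HPLC. Amounts taken from external-standard concentration curves.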
Series [8] in a line: Half life in human plasma by HPLC analysis. In kind it is ADME, cell-free. In outline: as §2
Series [9] in a line: Stability in PBS at pH 6 assessed as compound remaining after 24 hrs by HPLC analysis. The format is physicochemical. To be noted: read-out: Stabilty. The essentials:
as §3

Series [10] in a line: Drug degradation in PBS assessed as PTX release at pH 7.4 after 48 hrs by HPLC analysis. To be noted: buffer, pH 7.4, 48 h.

Take `CC(=O)O[C@H]1C(=O)[C@@]2(C)[C@H]([C@H](OC(=O)c3ccccc3)[C@]3(O)C[C@H](OC(=O)[C@H](O)[C@@H](NC(=O)c4ccccc4)c4ccccc4)C(C)=C1C3(C)C)[C@]1(OC(C)=O)CO[C@@H]1C[C@@H]2O` [PACLITAXEL]: the inhibition entry in series [1], in series [2] and in [3] was “Active” in each case. The IC50 is less than 1.5 nM in the series with MCF7 and more than 10000 nM with NCI/ADR-RES. Besides, in series [4], the Retention_time came out at 13.81 min.
For `CC(=O)O[C@H]1C(=O)[C@@]2(C)[C@H]([C@H](OC(=O)c3ccccc3)[C@]3(O)C[C@H](OC(=O)[C@H](OC(=O)CNC(=O)ONC(=O)CCCCCCC(=O)Nc4ccccc4)[C@@H](NC(=O)c4ccccc4)c4ccccc4)C(C)=C1C3(C)C)[C@]1(OC(C)=O)CO[C@@H]1C[C@@H]2O`, the inhibition result in series [1], in [2] and in series [3] was “Active” throughout. The Drug degradation in series [5] was 56.8%; in series [10], 50.3%. Besides, the results for the half-life in series [6], in series [7] and in series [8] were 30 min, 120 min and 30 min, respectively. Moreover, the IC50 with MCF7 amounted to 1.5 nM; in the series on HCT-116, 9.55 nM; in the series with NCI/ADR-RES it was 1380 nM. For the same compound, the remaining at 24 h in series [9] is more than 85%. In [4], this compound displayed a Retention_time of 14.62 min.
Compound `O=C(CCCCCCC(=O)Nc1ccccc1)NO` [VORINOSTAT] displayed a Retention_time in series [4] of 8.42 min.
Consider `CC(=O)O[C@H]1C(=O)[C@@]2(C)[C@H]([C@H](OC(=O)c3ccccc3)[C@]3(O)C[C@H](OC(=O)[C@H](OC(=O)CCC(=O)ONC(=O)CCCCCCC(=O)Nc4ccccc4)[C@@H](NC(=O)c4ccccc4)c4ccccc4)C(C)=C1C3(C)C)[C@]1(OC(C)=O)CO[C@@H]1C[C@@H]2O`, for which the half-life in [6] and in [8] was 30 min each time. For the same compound, the values for the IC50 in the series with MCF7, with HCT-116 and with NCI/ADR-RES were 62.4 nM, 144 nM and 4020 nM, respectively. Moreover, in [9], the remaining at 24 h is more than 85%. For the same compound, the Retention_time in series [4] worked out at 15.06 min.
`CC(=O)O[C@H]1C(=O)[C@@]2(C)[C@H]([C@H](OC(=O)c3ccccc3)[C@]3(O)C[C@H](OC(=O)[C@H](OC(=O)CCC(=O)O)[C@@H](NC(=O)c4ccccc4)c4ccccc4)C(C)=C1C3(C)C)[C@]1(OC(C)=O)CO[C@@H]1C[C@@H]2O`: the Retention_time in series [4] was found to be 13.63 min.

By IC50 is commonly meant the concentration that gives 50% inhibition. Read a high IC50 as a need for much substance. In general, half-life refers to the time in which the quantity being followed falls by half.
